The nature of data set [1]: AUC(last) in rat at 5 mg/kg, po. Also on record: dose 5 mg/kg, time 0 - last, route oral. Type of data set: ADME, organism-based. Particulars: in vivo. The gist of the method:
(§1)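 Oral dosing in rat at 5 mg/kg in PEG 400/ethanol (90:10 v/v) vehicle.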

Data set [2] can be described thus: Cmax in rat at 5 mg/kg, po. The format is ADME, organism-based. Also noted: dose 5 mg/kg, route oral. Particulars: in vivo. Summed up: as §1
The subject of data set [3] is Liver. Put plainly: Drug metabolism in Aroclor-1254-induced rat liver S9 fraction assessed as 1-(1-hydroxy-5-(pyridin-2-yl)-3,4-dihydroisoquinolin-2(1H)-yl)-2-(4-methoxy-7-(3-methyl-1H-1,2,4-triazol-1-yl)-1H-pyrrolo[2,3-c]pyridin-3-yl)ethane-1,2-dione formation incubated at 37 degC for 4.5 hrs. The format is ADME, subcellular. The following applies: s9, 4.5 h.
Data set [4] in a line: Volume of distribution at steady state in rat at 1 mg/kg, iv. Type of data set: ADME, organism-based. Particulars: in vivo, read-out: Vdss. The gist of the method: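 Intravenous dosing in rat at 1 mg/kg. Plasma clearance and volume of distribution were determined.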
The nature of data set [5]: Permeability of compound at pH 5.5 by PAMPA. Type of data set: ADME. Particulars: read-out: permeability. Summed up: (§2)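 Passive permeability by PAMPA at pH 7.4 and pH 5.5, reported in nm/s.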
A short description of data set [6]: Permeability of compound at pH 7.4 by PAMPA. Type of data set: ADME. Particulars: read-out: permeability. The gist of the method: as §2
For orientation: The PAMPA barrier holds no transporters, so it reflects passive diffusion.

Data set [7] concerns Liver. Put plainly: Drug level in Aroclor-1254-induced rat liver S9 fraction treated with 1-(4-methoxy-7-(3-methyl-1H-1,2,4-triazol-1-yl)-1H-pyrrolo[2,3-c]pyridin-3-yl)-2-(5-(pyridin-2-yl)-3,4-dihydroisoquinolin-2(1H)-yl)ethane-1,2-dione assessed as compound formation incubated at 37 degC for 4.5 hrs. Type of data set: ADME, subcellular. Particulars: s9, 4.5 h.

For orientation: AUC(0-t) means exposure summed from dosing to a finite time, without extrapolation to infinity. Low values mean less exposure, high ones more exposure. A word on the Cmax: it is the maximum level reached in the sampled fluid or tissue.

`COc1cnc(-n2cnc(C)n2)c2[nH]cc(C(=O)C(=O)N3CCN(C(=O)c4ccccc4)CC3)c12` had an AUC(0-t) in data set [1] of 52 µM·h. The highest level in data set [2] (Cmax) was 6.4 µM.
Turning to `COc1cnc(-n2cnc(C)n2)c2[nH]cc(C(=O)C(=O)N3CCc4c(cccc4-c4ccccn4)C3)c12`, the Drug metabolism entry in data set [3] was “metabolite_detected”.
`COc1cnc(-n2cnc(C)n2)c2[nH]cc(C(=O)C(=O)N3CCc4c(ncnc4-c4ccccn4)C3)c12` displayed an AUC(0-t) in data set [1] of 41 µM·h. The Vd in data set [4] was 0.33 L/kg. Moreover, the Papp in data set [5] was 24.4 ×10⁻⁶ cm/s; in data set [6], 29.4 ×10⁻⁶ cm/s. In addition, in data set [2], the Cmax was 10 µM.
Consider `COc1cnc(-c2cc(C(=O)O)[nH]n2)c2[nH]cc(C(=O)C(=O)N3CCc4c(cccc4-c4ccccn4)C3)c12`, for which the Papp in data set [5] came out at 3.2 ×10⁻⁶ cm/s.
`COc1cnc(-n2cnc(C)n2)c2[nH]cc(C(=O)C(=O)N3CCc4c(-c5ccccn5)cccc4C3O)c12` (stereo not given): the Drug metabolism entry in data set [7] is “metabolite_detected”.

The record behind these values is ChEMBL document CHEMBL3745674, “Inhibitors of HIV-1 attachment: The discovery and structure-activity relationships of tetrahydroisoquinolines as replacements for the piperazine benzamide in the 3-glyoxylyl 6-azaindole pharmacophore” (Bioorg Med Chem Lett, 2016).
